For assay [1], the system named is Streptomyces coelicolor. The experiment in a line: Inhibition of Ca(2+)/Calmodulin-dependent aph8 phosphorylation in Streptomyces coelicolor cell lysate assessed as [32Pi] incorporation into aph8 at 500 nM by microplate scintillation counter relative to control. The arrangement: scale not given: the % may be the effect or the level left. In outline:
(§1)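 Radiometric in vitro assay of actinobacterial protein kinases. Kinases incubated under standard conditions with [γ-³²P]ATP and aphVIII as substrate, with or without modulators or inhibitors. Read-out was incorporation of the γ-phosphoryl residue into aphVIII.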

In assay [2] the test system is Streptomyces coelicolor. The experiment in a line: Inhibition of aph8-induced kanamycin phosphorylation in Streptomyces coelicolor cell lysate assessed as [32Pi] incorporation into kanamycin at 10 uM by microplate scintillation counter relative to control. On the set-up: scale not given: the % may be the effect or the level left.
For assay [3], the system named is Streptomyces lividans. As to the kind of experiment: Inhibition of aph8 positive Streptomyces lividans at 5 uM after 20 hrs by paper disk method. The note with it: read-out: IZ. It is filed as functional. The method, boiled down: (§2)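 Test culture was Streptomyces lividans carrying plasmid pSU23 with the aphVIII gene, whose kanamycin-inactivating activity depends on Ser/Thr kinase phosphorylation. Paper disks (7 mm) held kanamycin (5 µg/disk) plus test compound at subtoxic amounts, about half the minimal growth-inhibitory dose. Disks went on plates of log-phase cells at 28 °C for 20 h. Read-out was lysis zone diameter.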

In assay [4] the test system is Streptomyces lividans. The experiment in a line: Inhibition of aph8 positive Streptomyces lividans at 50 uM after 20 hrs by paper disk method. Format: functional. The note with it: read-out: IZ. The method, boiled down: as §2
For assay [5], the system named is Streptomyces lividans. As to the kind of experiment: Inhibition of aph8 positive Streptomyces lividans at 25 uM after 20 hrs by paper disk method. It is filed as functional. The settings on record: read-out: IZ. In outline: as §2
Assay [6] deals with Streptomyces lividans. As to the kind of experiment: Inhibition of aph8 positive Streptomyces lividans at 10 uM after 20 hrs by paper disk method. It is filed as functional. The note with it: read-out: IZ. In outline: as §2
In assay [7] the test system is Streptomyces lividans. The experiment in a line: Inhibition of aph8 positive Streptomyces lividans at 100 uM after 20 hrs by paper disk method. Format: functional. The settings on record: read-out: IZ. The method, boiled down:
as §2

Assay [8] has as its target Insulin receptor (Homo sapiens, UniProt P06213). The experiment in a line: Inhibition of human INSR.
The target in assay [9] is Insulin-like growth factor 1 receptor (Homo sapiens, UniProt P08069). As to the kind of experiment: Inhibition of human IGF1R.
The target of assay [10] is Serine/threonine-protein kinase PLK1 (Homo sapiens, UniProt P53350). As to the kind of experiment: Inhibition of human PLK1.
The target in assay [11] is T1, Ephrin type-B receptor 4 (Homo sapiens, UniProt P54760).
T1 sequence (P54760 whole entry): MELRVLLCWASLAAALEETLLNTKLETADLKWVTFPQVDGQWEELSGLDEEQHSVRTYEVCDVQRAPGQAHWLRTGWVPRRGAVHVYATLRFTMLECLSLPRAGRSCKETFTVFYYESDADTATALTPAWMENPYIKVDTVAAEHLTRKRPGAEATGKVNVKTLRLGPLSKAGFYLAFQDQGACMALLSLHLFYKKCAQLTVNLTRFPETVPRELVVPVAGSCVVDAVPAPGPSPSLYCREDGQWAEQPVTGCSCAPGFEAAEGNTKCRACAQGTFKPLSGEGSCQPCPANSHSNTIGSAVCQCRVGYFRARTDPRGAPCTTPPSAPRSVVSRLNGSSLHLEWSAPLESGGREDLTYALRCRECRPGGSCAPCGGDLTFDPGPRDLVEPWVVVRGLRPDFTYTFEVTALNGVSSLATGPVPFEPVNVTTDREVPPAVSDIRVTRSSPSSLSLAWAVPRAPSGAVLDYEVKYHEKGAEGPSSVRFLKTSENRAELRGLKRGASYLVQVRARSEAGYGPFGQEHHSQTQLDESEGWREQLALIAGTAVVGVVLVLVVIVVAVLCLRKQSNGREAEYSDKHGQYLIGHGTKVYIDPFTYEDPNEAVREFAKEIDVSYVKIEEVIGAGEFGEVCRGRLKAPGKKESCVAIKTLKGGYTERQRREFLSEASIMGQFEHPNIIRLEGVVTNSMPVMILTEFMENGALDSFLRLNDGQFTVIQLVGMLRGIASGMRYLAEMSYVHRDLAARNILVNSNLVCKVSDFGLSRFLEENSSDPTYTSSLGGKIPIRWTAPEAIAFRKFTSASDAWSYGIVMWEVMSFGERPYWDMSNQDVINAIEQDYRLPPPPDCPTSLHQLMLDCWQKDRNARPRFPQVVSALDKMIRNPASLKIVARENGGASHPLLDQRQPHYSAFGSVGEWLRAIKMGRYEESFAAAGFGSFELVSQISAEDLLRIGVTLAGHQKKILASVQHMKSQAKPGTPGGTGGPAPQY
The experiment in a line: Inhibition of human EPHB4.

Assay [12] has as its target Receptor tyrosine-protein kinase erbB-2 (Homo sapiens, UniProt P04626). As to the kind of experiment: Inhibition of human ERBB2.
In assay [13] the target is Platelet-derived growth factor receptor beta (Homo sapiens, UniProt P09619). The experiment in a line: Inhibition of human PDGFRbeta.
For assay [14], the target named is Serine/threonine-protein kinase B-raf (Homo sapiens, UniProt P15056, V600E). The experiment in a line: Inhibition of human B-RAF-V600E mutant.
Assay [15] deals with Proto-oncogene tyrosine-protein kinase Src (Homo sapiens, UniProt P12931). As to the kind of experiment: Inhibition of human SRC.
Assay [16] concerns the target Hepatocyte growth factor receptor (Homo sapiens, UniProt P08581). The experiment in a line: Inhibition of human MET.
Assay [17] concerns the target Vascular endothelial growth factor receptor 2 (Homo sapiens, UniProt P35968). As to the kind of experiment: Inhibition of human VEGFR2.
In assay [18] the target is Cyclin-dependent kinase 2 (Homo sapiens, UniProt P24941). The experiment in a line: Inhibition of human CDK2/CycA.
Assay [19] addresses Focal adhesion kinase 1 (Homo sapiens, UniProt Q05397). The experiment in a line: Inhibition of human FAK.
For assay [20], the target named is Cyclin-dependent kinase 4/cyclin D1 (Homo sapiens, UniProt P11802). The experiment in a line: Inhibition of human CDK4/CycD1. It is filed as protein-complex assay.
Assay [21] deals with RAC-alpha serine/threonine-protein kinase (Homo sapiens, UniProt P31749). As to the kind of experiment: Inhibition of human AKT1.
The subject of assay [22] is Streptomyces lividans. The experiment in a line: Inhibition of aph8 positive Streptomyces lividans at 1200 uM after 20 hrs by paper disk method. It is filed as functional. The note with it: read-out: IZ. The method, boiled down: as §2
In assay [23] the test system is Streptomyces lividans. The experiment in a line: Inhibition of aph8 positive Streptomyces lividans at 150 uM after 20 hrs by paper disk method. It is filed as functional. The settings on record: read-out: IZ. The method, boiled down:
as §2

Assay [24] relates to Streptomyces lividans. The experiment in a line: Inhibition of aph8 positive Streptomyces lividans at 75 uM after 20 hrs by paper disk method. It is filed as functional. The note with it: read-out: IZ. The method, boiled down: as §2
Assay [25] concerns Streptomyces coelicolor. The experiment in a line: Inhibition of Ca(2+))/phosphatidylserine/diacylglycerol-dependent aph8 phosphorylation in Streptomyces coelicolor cell lysate assessed as [32Pi] incorporation into aph8 at 500 nM by microplate scintillation counter relative to control. On the set-up: scale not given: the % may be the effect or the level left. In outline:
as §1

Assay [26] has as its system Streptomyces lividans. The experiment in a line: Inhibition of aph8 positive Streptomyces lividans at 600 uM after 20 hrs by paper disk method. The settings on record: read-out: IZ. Format: functional. In outline:
as §2

The subject of assay [27] is Streptomyces lividans. The experiment in a line: Inhibition of aph8 positive Streptomyces lividans at 300 uM after 20 hrs by paper disk method. It is filed as functional. The note with it: read-out: IZ. The method, boiled down: as §2
In assay [28] the test system is Streptomyces lividans. As to the kind of experiment: Inhibition of aph8 positive Streptomyces lividans at 80 uM after 20 hrs by paper disk method. Format: functional. The note with it: read-out: IZ. The method, boiled down: as §2
For assay [29], the system named is Streptomyces lividans. As to the kind of experiment: Inhibition of aph8 positive Streptomyces lividans at 20 uM after 20 hrs by paper disk method. It is filed as functional. The note with it: read-out: IZ. In outline: as §2
For assay [30], the system named is Streptomyces lividans. As to the kind of experiment: Inhibition of aph8 positive Streptomyces lividans at 40 uM after 20 hrs by paper disk method. Format: functional. The settings on record: read-out: IZ. In outline:
as §2

Assay [31] deals with Angiopoietin-1 receptor (Homo sapiens, UniProt Q02763). As to the kind of experiment: Inhibition of human TIE2.
In assay [32] the target is Vascular endothelial growth factor receptor 3 (Homo sapiens, UniProt P35916). As to the kind of experiment: Inhibition of human VEGFR3.
The target in assay [33] is Epidermal growth factor receptor (Homo sapiens, UniProt P00533). The experiment in a line: Inhibition of human EGFR.

Each structure is given as a SMILES string.

Sequence of Insulin-like growth factor 1 receptor (P08069 31-736 limits assumed): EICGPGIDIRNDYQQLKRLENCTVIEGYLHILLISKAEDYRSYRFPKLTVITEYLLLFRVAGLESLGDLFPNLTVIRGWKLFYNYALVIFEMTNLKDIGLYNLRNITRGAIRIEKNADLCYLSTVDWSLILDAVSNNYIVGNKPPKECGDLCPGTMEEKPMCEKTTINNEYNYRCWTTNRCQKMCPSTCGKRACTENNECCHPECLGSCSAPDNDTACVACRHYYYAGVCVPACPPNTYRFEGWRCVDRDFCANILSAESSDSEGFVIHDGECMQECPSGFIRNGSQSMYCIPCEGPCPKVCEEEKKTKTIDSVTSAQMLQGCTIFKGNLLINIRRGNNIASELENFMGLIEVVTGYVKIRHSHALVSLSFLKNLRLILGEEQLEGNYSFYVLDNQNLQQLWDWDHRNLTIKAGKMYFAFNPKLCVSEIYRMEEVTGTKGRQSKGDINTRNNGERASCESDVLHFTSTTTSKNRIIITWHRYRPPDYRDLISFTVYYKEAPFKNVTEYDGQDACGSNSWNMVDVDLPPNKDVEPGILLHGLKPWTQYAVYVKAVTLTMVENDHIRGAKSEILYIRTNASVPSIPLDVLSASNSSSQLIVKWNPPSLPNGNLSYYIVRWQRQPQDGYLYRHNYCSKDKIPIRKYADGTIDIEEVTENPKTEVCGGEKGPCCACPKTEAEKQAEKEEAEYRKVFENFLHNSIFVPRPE
Sequence of Insulin-like growth factor 1 receptor (P08069 741-1367 limits assumed): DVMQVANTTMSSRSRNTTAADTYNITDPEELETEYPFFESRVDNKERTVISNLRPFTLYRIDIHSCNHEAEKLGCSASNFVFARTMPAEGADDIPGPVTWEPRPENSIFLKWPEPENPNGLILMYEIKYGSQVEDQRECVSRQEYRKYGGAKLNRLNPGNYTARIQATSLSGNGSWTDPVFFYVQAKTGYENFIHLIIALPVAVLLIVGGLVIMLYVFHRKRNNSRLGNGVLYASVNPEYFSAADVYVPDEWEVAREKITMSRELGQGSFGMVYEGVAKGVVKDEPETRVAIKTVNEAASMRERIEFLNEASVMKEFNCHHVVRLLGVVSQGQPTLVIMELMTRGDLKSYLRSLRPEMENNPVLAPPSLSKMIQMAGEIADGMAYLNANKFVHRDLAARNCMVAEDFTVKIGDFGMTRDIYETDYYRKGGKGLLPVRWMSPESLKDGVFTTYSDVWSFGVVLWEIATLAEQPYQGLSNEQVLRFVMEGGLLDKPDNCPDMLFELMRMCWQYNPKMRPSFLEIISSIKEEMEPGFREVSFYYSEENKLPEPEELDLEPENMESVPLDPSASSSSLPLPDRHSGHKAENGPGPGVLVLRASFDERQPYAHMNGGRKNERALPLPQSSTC
Sequence of Cyclin-dependent kinase 4/cyclin D1 (P11802 whole entry): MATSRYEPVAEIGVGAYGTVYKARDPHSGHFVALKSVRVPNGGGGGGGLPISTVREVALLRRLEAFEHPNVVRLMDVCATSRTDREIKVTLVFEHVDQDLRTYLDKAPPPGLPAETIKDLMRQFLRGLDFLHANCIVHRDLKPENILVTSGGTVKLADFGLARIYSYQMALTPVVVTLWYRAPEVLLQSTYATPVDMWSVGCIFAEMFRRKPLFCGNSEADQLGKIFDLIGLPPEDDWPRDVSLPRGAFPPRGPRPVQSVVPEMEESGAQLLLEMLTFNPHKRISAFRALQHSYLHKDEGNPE
Sequence of Cyclin-dependent kinase 4/cyclin D1 (P24385 whole entry, further chain): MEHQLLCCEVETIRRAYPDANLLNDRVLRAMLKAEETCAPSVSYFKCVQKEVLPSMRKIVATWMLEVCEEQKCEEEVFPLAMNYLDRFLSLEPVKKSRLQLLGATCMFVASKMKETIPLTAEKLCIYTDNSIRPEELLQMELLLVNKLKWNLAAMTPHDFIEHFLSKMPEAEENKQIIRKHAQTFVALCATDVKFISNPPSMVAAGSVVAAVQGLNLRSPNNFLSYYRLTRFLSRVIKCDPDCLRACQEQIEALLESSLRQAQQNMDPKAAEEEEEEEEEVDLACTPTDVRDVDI
Sequence of Vascular endothelial growth factor receptor 2 (P35968 whole entry): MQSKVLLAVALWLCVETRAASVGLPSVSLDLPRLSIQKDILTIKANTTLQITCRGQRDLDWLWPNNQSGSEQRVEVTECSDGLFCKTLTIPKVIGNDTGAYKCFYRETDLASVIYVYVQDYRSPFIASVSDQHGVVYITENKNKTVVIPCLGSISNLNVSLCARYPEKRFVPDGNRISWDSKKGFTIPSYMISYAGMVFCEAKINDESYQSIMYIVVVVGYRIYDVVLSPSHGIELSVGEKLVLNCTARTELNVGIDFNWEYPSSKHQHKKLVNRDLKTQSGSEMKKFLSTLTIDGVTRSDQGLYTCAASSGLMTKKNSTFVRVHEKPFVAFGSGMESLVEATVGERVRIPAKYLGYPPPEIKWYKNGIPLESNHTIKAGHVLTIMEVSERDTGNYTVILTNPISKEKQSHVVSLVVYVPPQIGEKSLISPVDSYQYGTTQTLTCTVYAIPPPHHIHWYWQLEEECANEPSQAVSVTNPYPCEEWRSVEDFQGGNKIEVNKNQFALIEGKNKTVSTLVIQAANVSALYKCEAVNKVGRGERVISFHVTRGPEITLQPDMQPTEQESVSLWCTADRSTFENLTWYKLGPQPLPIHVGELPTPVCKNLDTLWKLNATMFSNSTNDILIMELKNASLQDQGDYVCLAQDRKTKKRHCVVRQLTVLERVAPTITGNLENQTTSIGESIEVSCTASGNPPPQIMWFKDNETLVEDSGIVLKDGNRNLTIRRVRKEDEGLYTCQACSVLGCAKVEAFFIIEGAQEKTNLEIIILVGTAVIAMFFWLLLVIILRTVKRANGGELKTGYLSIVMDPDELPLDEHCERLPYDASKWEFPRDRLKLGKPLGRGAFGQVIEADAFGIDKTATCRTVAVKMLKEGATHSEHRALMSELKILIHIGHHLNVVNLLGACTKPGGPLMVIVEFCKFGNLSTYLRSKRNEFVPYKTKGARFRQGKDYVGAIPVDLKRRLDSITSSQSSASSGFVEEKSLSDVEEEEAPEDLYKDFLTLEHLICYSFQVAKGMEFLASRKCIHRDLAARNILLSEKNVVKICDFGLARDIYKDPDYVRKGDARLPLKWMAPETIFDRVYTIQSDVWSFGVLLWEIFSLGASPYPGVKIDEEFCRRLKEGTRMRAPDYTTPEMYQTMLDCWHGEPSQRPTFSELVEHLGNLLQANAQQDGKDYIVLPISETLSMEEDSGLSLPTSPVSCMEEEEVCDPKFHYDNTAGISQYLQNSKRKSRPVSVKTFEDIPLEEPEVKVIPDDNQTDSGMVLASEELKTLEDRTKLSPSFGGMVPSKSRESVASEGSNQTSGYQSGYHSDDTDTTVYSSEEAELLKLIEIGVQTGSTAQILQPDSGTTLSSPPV
Sequence of Platelet-derived growth factor receptor beta (P09619 whole entry): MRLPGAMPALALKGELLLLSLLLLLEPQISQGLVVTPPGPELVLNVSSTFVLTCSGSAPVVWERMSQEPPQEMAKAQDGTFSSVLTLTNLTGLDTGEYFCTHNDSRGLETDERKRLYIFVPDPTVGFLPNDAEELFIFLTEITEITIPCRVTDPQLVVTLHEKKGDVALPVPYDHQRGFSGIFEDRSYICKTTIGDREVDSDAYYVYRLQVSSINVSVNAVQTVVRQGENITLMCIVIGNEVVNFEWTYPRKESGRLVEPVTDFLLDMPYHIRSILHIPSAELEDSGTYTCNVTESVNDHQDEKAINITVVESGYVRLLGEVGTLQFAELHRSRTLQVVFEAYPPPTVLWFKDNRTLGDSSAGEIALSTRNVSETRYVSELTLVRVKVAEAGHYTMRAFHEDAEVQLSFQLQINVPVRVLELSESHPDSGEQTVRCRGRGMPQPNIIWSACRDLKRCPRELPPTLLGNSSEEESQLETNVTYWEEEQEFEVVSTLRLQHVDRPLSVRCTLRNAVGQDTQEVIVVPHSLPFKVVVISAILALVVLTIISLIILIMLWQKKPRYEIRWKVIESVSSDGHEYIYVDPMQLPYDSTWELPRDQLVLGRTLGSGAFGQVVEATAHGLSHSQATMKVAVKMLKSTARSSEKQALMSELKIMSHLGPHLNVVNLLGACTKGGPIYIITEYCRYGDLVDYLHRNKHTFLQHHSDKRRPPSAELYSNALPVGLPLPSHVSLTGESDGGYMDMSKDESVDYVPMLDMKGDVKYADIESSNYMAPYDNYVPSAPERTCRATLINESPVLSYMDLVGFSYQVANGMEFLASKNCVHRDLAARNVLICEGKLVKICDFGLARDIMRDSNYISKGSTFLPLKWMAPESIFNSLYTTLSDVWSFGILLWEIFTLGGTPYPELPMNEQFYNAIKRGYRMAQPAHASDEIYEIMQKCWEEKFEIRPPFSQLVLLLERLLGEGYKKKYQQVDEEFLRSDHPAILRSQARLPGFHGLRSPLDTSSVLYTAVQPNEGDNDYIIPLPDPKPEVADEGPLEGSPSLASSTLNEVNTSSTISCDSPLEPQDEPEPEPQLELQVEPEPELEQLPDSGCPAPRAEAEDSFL
Sequence of Proto-oncogene tyrosine-protein kinase Src (P12931 2-536 limits assumed): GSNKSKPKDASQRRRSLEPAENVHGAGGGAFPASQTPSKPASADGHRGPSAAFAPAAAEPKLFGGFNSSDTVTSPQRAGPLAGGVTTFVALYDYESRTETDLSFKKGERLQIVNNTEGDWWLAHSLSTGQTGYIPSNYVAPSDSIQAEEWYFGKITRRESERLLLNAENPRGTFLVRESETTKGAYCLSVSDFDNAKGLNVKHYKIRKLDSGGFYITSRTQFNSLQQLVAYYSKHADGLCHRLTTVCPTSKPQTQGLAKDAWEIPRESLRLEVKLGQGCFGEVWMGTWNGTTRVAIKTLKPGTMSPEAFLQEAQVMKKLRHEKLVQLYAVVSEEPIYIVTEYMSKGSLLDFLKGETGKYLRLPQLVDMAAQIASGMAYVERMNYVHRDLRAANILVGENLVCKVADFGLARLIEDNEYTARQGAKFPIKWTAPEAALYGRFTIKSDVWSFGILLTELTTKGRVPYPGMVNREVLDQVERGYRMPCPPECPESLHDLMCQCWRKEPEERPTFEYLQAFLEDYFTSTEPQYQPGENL

With `CN([C@@H](Cc1ccc(OS(=O)(=O)c2cccc3cnccc23)cc1)C(=O)N1CCN(c2ccccc2)CC1)S(=O)(=O)c1cccc2cnccc12`, the Activity in [1] was determined as 113%.

For `CCN(CC)Cc1cn2c3c(cccc13)C1Cc3ccccc3N1C1=C2C(=O)NC1=O` (centres undefined), the Activity in assay [2] worked out at 92%. Also, in assay [3], the zone of inhibition at 5 µM came to 0 mm. The zone of inhibition at 50 µM in assay [4] came to 9 mm. For the same compound, in [5], the zone of inhibition at 25 µM was determined as 7.5 mm. In assay [6], the zone of inhibition at 10 µM is 0 mm. Besides, the zone of inhibition at 100 µM in [7] is 12 mm.

With `N=C(N)SCCCn1c(=O)c2c(c1=O)n1c3ccccc3cc1c1cccc3ccn2c31`, the concentration for half-maximal inhibition (IC50) in assay [8] came to 2600 nM; in assay [9], 4 µM; in assay [10], 9.9 µM; in assay [11], 2300 nM; in assay [12], 7.7 µM; in assay [13], 4.2 µM. Further, the IC50 worked out at 1200 nM in [14]; 3.8 µM in assay [15]; 3.3 µM in [16]; 4.1 µM in assay [17]; 3.6 µM in assay [18]; 4.4 µM in assay [19]. Further, the IC50 amounted to 2.7 µM in [20] and 9 µM in [21].

On to `CN(C)CCCn1cc(C2=C(c3c[nH]c4ccccc34)C(=O)NC2=O)c2ccccc21` [GF-109203], for which the zone of inhibition at 1200 µM in [22] was 10 mm. Further, in assay [23], the zone of inhibition at 150 µM turned out to be 0 mm. Further, the values for the Activity in [2] and in [25] were 95% and 152%, respectively. For the same compound, in assay [24], the zone of inhibition at 75 µM turned out to be 0 mm. For the same compound, the zone of inhibition at 600 µM in assay [26] came out at 9 mm. Besides, in assay [27], the zone of inhibition at 300 µM was 7.5 mm.

Regarding `CN1C(=O)C(c2c[nH]c3ccccc23)=C(c2c[nH]c3ccccc23)C1=O`, the figures for the Activity in assay [2] and in [25] were 89% and 206%, respectively.

Consider `CCN(CC)CCCN1C(=O)C2=C(C1=O)n1ccc3cccc(c31)C1Cc3ccccc3N21` (centres undefined), for which the Activity in assay [2] was 94%. Also, the zone of inhibition at 80 µM in [28] is 11 mm. Besides, the zone of inhibition at 20 µM in [29] was 7.5 mm. The zone of inhibition at 40 µM in assay [30] amounted to 9 mm. In assay [3], the zone of inhibition at 5 µM is 0 mm. Also, the zone of inhibition at 10 µM in [6] came to 0 mm.

On to `N=C(Nc1ccccc1)SCCCN1C(=O)C2=C(C1=O)n1ccc3cccc(c31)C1Cc3ccccc3N21` (centres undefined), for which the IC50 worked out at 8.9 µM in [31]; 2.3 µM in assay [9]; 9.6 µM in assay [32]; 4.3 µM in assay [17]; 5.1 µM in [18]; 9.5 µM in [33]. In [20], this compound yielded an IC50 of 7.9 µM.

Regarding `CCNC(=N)SCCCN1C(=O)C2=C(C1=O)n1ccc3cccc(c31)C1Cc3ccccc3N21` (centres undefined), the IC50 in assay [18] amounted to 6.8 µM.

A word on the IC50: it is the concentration at which inhibition is half-maximal.
